Data taken from ChEMBL document CHEMBL1275556, “High prevalence of plasmid-mediated quinolone resistance genes qnr and aac(6')-Ib-cr in clinical isolates of Enterobacteriaceae from nine teaching hospitals in China” (2008).

Experiments:
Klebsiella pneumoniae [1] = experiment: Antimicrobial activity against aac(6')-Ib-cr-positive Klebsiella pneumoniae JN132T harboring qnrB gene by agar dilution method; format: functional
In short: (§1)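 Transconjugants were made by conjugating a qnr/aac(6')-Ib-cr donor with azide-resistant E. coli J53. Selection used Trypticase soy agar with sodium azide 150 µg/ml and sulfamethoxazole 180 µg/ml. […] MICs were read by CLSI agar dilution (M7-A7) and interpreted per M100-S17.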

Citrobacter freundii [2] = experiment: Antimicrobial activity against aac(6')-Ib-cr-positive Citrobacter freundii JN1T by agar dilution method; format: functional
In short: (§2)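 MICs were determined by the CLSI agar dilution method (M7-A7) and interpreted against CLSI M100-S17 breakpoints.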

Klebsiella pneumoniae [3] = experiment: Antimicrobial activity against aac(6')-Ib-cr-positive Klebsiella pneumoniae GZ40T harboring qnrB gene by agar dilution method
Enterobacter cloacae [4] = experiment: Antimicrobial activity against aac(6')-Ib-cr-positive Enterobacter cloacae FJ63 harboring GyrA S83I, GyrA D87A, ParC S80I mutant, wild-type GyrB and qnrS genes by agar dilution method; format: functional
Klebsiella pneumoniae [5] = experiment: Antimicrobial activity against aac(6')-Ib-cr-positive Klebsiella pneumoniae WH99T harboring qnrB gene by agar dilution method; format: functional; in short: as §1
Enterobacter cloacae [6] = experiment: Antimicrobial activity against aac(6')-Ib-cr-negative Enterobacter cloacae GZ51 harboring qnrA gene by agar dilution method; format: functional
Enterobacter cloacae [7] = experiment: Antimicrobial activity against aac(6')-Ib-cr-negative Enterobacter cloacae SH39T harboring qnrA gene by agar dilution method; format: functional
Escherichia coli [8] = experiment: Antimicrobial activity against aac(6')-Ib-cr-negative Escherichia coli PU12 harboring GyrA S83L mutant, wild-type GyrB, ParC and qnrS genes by agar dilution method; format: functional; in short: as §2
Citrobacter freundii [9] = experiment: Antimicrobial activity against aac(6')-Ib-cr-positive Citrobacter freundii JS33 harboring GyrA T83I mutant, wild-type ParC, GyrB, qnrA and qnrB genes by agar dilution method; format: functional; in short: as §2
Citrobacter freundii [10] = experiment: Antimicrobial activity against aac(6')-Ib-cr-positive Citrobacter freundii PU55 harboring GyrA T83I, ParC S80I mutant, wild-type GyrB, qnrA genes by agar dilution method; format: functional; in short: as §2
Klebsiella pneumoniae [11] = experiment: Antimicrobial activity against aac(6')-Ib-cr-positive Klebsiella pneumoniae JN41T harboring qnrB gene by agar dilution method; format: functional; in short: as §1
Klebsiella pneumoniae [12] = experiment: Antimicrobial activity against aac(6')-Ib-cr-positive Klebsiella pneumoniae GZ40 harboring GyrA S83I, ParC S80I mutant, wild-type GyrB and qnrB genes by agar dilution method; format: functional; in short: as §2
Enterobacter cloacae [13] = experiment: Antimicrobial activity against aac(6')-Ib-cr-negative Enterobacter cloacae FJ67T harboring qnrS gene by agar dilution method; format: functional
Klebsiella pneumoniae [14] = experiment: Antimicrobial activity against aac(6')-Ib-cr-positive Klebsiella pneumoniae JN132 harboring GyrA S83I, ParC S80I mutant, wild-type GyrB and qnrB genes by agar dilution method; format: functional
In short: (§3)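 MICs were determined on clinical isolates by CLSI agar dilution (M7-A7) and interpreted against CLSI M100-S17 breakpoints.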

Enterobacter cloacae [15] = experiment: Antimicrobial activity against aac(6')-Ib-cr-negative Enterobacter cloacae GZ51T harboring qnrA gene by agar dilution method; format: functional
Escherichia coli [16] = experiment: Antimicrobial activity against aac(6')-Ib-cr-positive Escherichia coli FJ3 harboring GyrA S83L, ParC S80R mutant, wild-type GyrB and qnrB genes by agar dilution method; format: functional; in short: as §2
Escherichia coli [17] = experiment: Antimicrobial activity against Escherichia coli J53 harboring wild-type GyrA, ParC, GyrB genes by agar dilution method
Klebsiella pneumoniae [18] = experiment: Antimicrobial activity against aac(6')-Ib-cr-negative Klebsiella pneumoniae SY22 harboring GyrA S83I, ParC S80I mutant, wild-type GyrB and qnrS genes by agar dilution method; format: functional; in short: as §2
Citrobacter freundii [19] = experiment: Antimicrobial activity against aac(6')-Ib-cr-positive Citrobacter freundii PU55T harboring wild-type GyrA, ParC, GyrB and qnrA genes by agar dilution method
Enterobacter cloacae [20] = experiment: Antimicrobial activity against aac(6')-Ib-cr-negative Enterobacter cloacae GZ47 harboring qnrB and qnrS genes by agar dilution method; format: functional
Escherichia coli [21] = experiment: Antimicrobial activity against aac(6')-Ib-cr-positive Escherichia coli FJ3T harboring wild-type GyrA, ParC, GyrB and qnrB genes by agar dilution method
Citrobacter freundii [22] = experiment: Antimicrobial activity against aac(6')-Ib-cr-positive Citrobacter freundii TJ15T harboring wild-type GyrA, ParC, GyrB genes by agar dilution method; format: functional; in short: as §2
Citrobacter freundii [23] = experiment: Antimicrobial activity against aac(6')-Ib-cr-positive Citrobacter freundii JS33T harboring qnrA gene by agar dilution method; format: functional; in short: as §2
Citrobacter freundii [24] = experiment: Antimicrobial activity against aac(6')-Ib-cr-positive Citrobacter freundii JN1 harboring GyrA T83I, ParC S80I mutant, wild-type GyrB and qnrA genes by agar dilution method; format: functional; in short: as §2
Enterobacter cloacae [25] = experiment: Antimicrobial activity against aac(6')-Ib-cr-negative Enterobacter cloacae FJ61 harboring GyrA S83I, GyrA D87A, ParC S80I mutant, wild-type GyrB and qnrS genes by agar dilution method; format: functional
Enterobacter cloacae [26] = experiment: Antimicrobial activity against aac(6')-Ib-cr-negative Enterobacter cloacae FJ61T harboring qnrS gene by agar dilution method; format: functional
Klebsiella pneumoniae [27] = experiment: Antimicrobial activity against aac(6')-Ib-cr-negative Klebsiella pneumoniae SY22T harboring qnrS gene by agar dilution method; format: functional; in short: as §2
Escherichia coli [28] = experiment: Antimicrobial activity against aac(6')-Ib-cr-negative Escherichia coli PU12T harboring wild-type GyrA, GyrB, ParC and qnrS genes by agar dilution method; format: functional; in short: as §2
Klebsiella pneumoniae [29] = experiment: Antimicrobial activity against aac(6')-Ib-cr-positive Klebsiella pneumoniae WH99 harboring wild-type GyrA, ParC, GyrB and qnrB genes by agar dilution method; format: functional; in short: as §3
Enterobacter cloacae [30] = experiment: Antimicrobial activity against aac(6')-Ib-cr-negative Enterobacter cloacae WH42T harboring qnrA gene by agar dilution method; format: functional
Citrobacter freundii [31] = experiment: Antimicrobial activity against aac(6')-Ib-cr-negative Citrobacter freundii JN64T harboring qnrA gene by agar dilution method; format: functional; in short: as §2
Enterobacter cloacae [32] = experiment: Antimicrobial activity against aac(6')-Ib-cr-negative Enterobacter cloacae FJ67 harboring […] and qnrS genes by agar dilution method; format: functional
Klebsiella pneumoniae [33] = experiment: Antimicrobial activity against aac(6')-Ib-cr-positive Klebsiella pneumoniae SY26T harboring wild-type GyrA, ParC, GyrB and qnrB genes by agar dilution method; format: functional
In short: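 Transconjugants were made by conjugating a qnr/aac(6')-Ib-cr donor with azide-resistant E. coli J53. MICs were read by CLSI agar dilution (M7-A7) and interpreted per M100-S17.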

Citrobacter freundii [34] = experiment: Antimicrobial activity against aac(6')-Ib-cr-positive Citrobacter freundii TJ15 harboring GyrA T83I, ParC S80I mutant, wild-type GyrB, qnrB genes by agar dilution method; format: functional; in short: as §2
Enterobacter cloacae [35] = experiment: Antimicrobial activity against aac(6')-Ib-cr-negative Enterobacter cloacae WH42 harboring wild-type GyrA, ParC, GyrB and qnrA genes by agar dilution method; format: functional
Enterobacter cloacae [36] = experiment: Antimicrobial activity against aac(6')-Ib-cr-negative Enterobacter cloacae SH39 harboring GyrA S83I, ParC S80I mutant, wild-type GyrB and qnrA genes by agar dilution method; format: functional
Klebsiella pneumoniae [37] = experiment: Antimicrobial activity against aac(6')-Ib-cr-positive Klebsiella pneumoniae JN41 harboring GyrA S83I, ParC S80I mutant, wild-type GyrB and qnrB genes by agar dilution method; format: functional; in short: as §3
Enterobacter cloacae [38] = experiment: Antimicrobial activity against aac(6')-Ib-cr-positive Enterobacter cloacae FJ63T harboring qnrS gene by agar dilution method; format: functional
Klebsiella pneumoniae [39] = experiment: Antimicrobial activity against aac(6')-Ib-cr-positive Klebsiella pneumoniae SY26 harboring GyrA S83I, ParC S80I mutant, wild-type GyrB and qnrB genes by agar dilution method; format: functional; in short: as §3
Citrobacter freundii [40] = experiment: Antimicrobial activity against aac(6')-Ib-cr-negative Citrobacter freundii JN64 harboring GyrA T83I, wild-type ParC, GyrB and qnrA genes by agar dilution method; format: functional; in short: as §2
Enterobacter cloacae [41] = experiment: Antimicrobial activity against aac(6')-Ib-cr-negative Enterobacter cloacae GZ47T harboring qnrB gene by agar dilution method; format: functional

Measured: MIC

C[C@@H](O)[C@H]1C(=O)N2C(C(=O)O)=C(S[C@@H]3CN[C@H](C(=O)N(C)C)C3)[C@H](C)[C@H]12 [MEROPENEM]
0.064 mg/L: Enterobacter cloacae [6] | Enterobacter cloacae [38]
0.25 mg/L: Citrobacter freundii [10] | Enterobacter cloacae [25] | Citrobacter freundii [40]
1 mg/L: Enterobacter cloacae [4]
0.125 mg/L: Citrobacter freundii [9] | Klebsiella pneumoniae [12] | Citrobacter freundii [24] | Enterobacter cloacae [35] | Enterobacter cloacae [36] | Klebsiella pneumoniae [39]
0.032 mg/L: Klebsiella pneumoniae [1] | Enterobacter cloacae [13] | Klebsiella pneumoniae [14] | Escherichia coli [16] | Enterobacter cloacae [20] | Escherichia coli [21] | Citrobacter freundii [23] | Klebsiella pneumoniae [29] | Enterobacter cloacae [32] | Citrobacter freundii [34] | Klebsiella pneumoniae [37]
0.016 mg/L: Citrobacter freundii [2] | Klebsiella pneumoniae [3] | Klebsiella pneumoniae [5] | Enterobacter cloacae [7] | Escherichia coli [8] | Klebsiella pneumoniae [11] | Enterobacter cloacae [15] | Escherichia coli [17] | Klebsiella pneumoniae [18] | Citrobacter freundii [19] | Citrobacter freundii [22] | Enterobacter cloacae [26] | Klebsiella pneumoniae [27] | Escherichia coli [28] | Enterobacter cloacae [30] | Citrobacter freundii [31] | Klebsiella pneumoniae [33] | Enterobacter cloacae [41]

Cc1cc(NS(=O)(=O)c2ccc(N)cc2)no1 [SULFAMETHOXAZOLE]
32 mg/L: Citrobacter freundii [2]
64 mg/L: Klebsiella pneumoniae [18]
256 mg/L: Enterobacter cloacae [7] | Citrobacter freundii [24] | Enterobacter cloacae [41]
16 mg/L: Escherichia coli [17] | Enterobacter cloacae [25] | Enterobacter cloacae [26] | Klebsiella pneumoniae [27]
> 256 mg/L: Klebsiella pneumoniae [1] | Klebsiella pneumoniae [3] | Enterobacter cloacae [4] | Klebsiella pneumoniae [5] | Enterobacter cloacae [6] | Escherichia coli [8] | Citrobacter freundii [9] | Citrobacter freundii [10] | Klebsiella pneumoniae [11] | Klebsiella pneumoniae [12] | Enterobacter cloacae [13] | Klebsiella pneumoniae [14] | Enterobacter cloacae [15] | Escherichia coli [16] | Citrobacter freundii [19] | Enterobacter cloacae [20] | Escherichia coli [21] | Citrobacter freundii [22] | Citrobacter freundii [23] | Escherichia coli [28] | Klebsiella pneumoniae [29] | Enterobacter cloacae [30] | Citrobacter freundii [31] | Enterobacter cloacae [32] | Klebsiella pneumoniae [33] | Citrobacter freundii [34] | Enterobacter cloacae [35] | Enterobacter cloacae [36] | Klebsiella pneumoniae [37] | Enterobacter cloacae [38] | Klebsiella pneumoniae [39] | Citrobacter freundii [40]
